Screening data: PubChem, several laboratories
CD11b adhes enh: enhancers of human CD11b/CD18 binding to fibrinogen. P05107+P11215. K562 CD11b/CD18 adhesion to fibrinogen, ATPlite luminescence. activation, % at 10 µM. actives 0.07% (n = 93,000). AID 1499;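 active = 10 µM primary screen giving 50% or more activity, confirmed by 40% or more on retest at that dose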
Phagocyt inh: blocks phagocytosis by macrophages; inhibition, % at 5 µM; actives 0.07% (n = 110,000); J774A.1 macrophage IgG-bead phagocytosis, imaging;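 active = inhibition above the mean of the plate negative controls plus 5 SD, cut at about 13% in these data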;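 note: phagocytic index as fraction of beads internalized from green versus red external bead signal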
HIV Rev-RRE inh: inhibitors of HIV-1 Rev-RRE RNA interaction; actives 0.79% (n = 97,000); inhibition, % at 8 µM; Rev peptide-RRE RNA binding, FRET; P05866;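 active = inhibition above the screen-wide mean plus 3 SD, cut at about 35% in these data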
Target sequence (P05866 whole entry, looked up): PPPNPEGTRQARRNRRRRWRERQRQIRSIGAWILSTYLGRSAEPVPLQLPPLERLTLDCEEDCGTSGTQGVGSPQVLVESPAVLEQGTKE
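Test system: labelled RRE RNA duplex and labelled Rev peptide. Times: 5 min compound–RNA preincubation, then 15 min with peptide, 25 °C. Doses: single-dose 8 µM. Measured by: FRET, excitation 480 nm, emission 540 nm donor and 671 nm acceptor. Measure: % inhibition of FRET ratio versus controls.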
EphB4 antag: EphB4-ephrin-B2 interaction antagonism; P54760; EphB4 LBD / TNYL-RAW-Alexa532 peptide, fluorescence polarization; inhibition, % at 7 µM; actives 0.15% (n = 97,000);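 active = inhibition above the screen-wide mean inhibition plus 3 SD, cut at about 15% in these data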
Smad3 FoxH1 inh: blocks human Smad3 binding to FoxH1 peptide | TR-FRET Smad3/Dy647-FoxH1 peptide binding, europium anti-His | AID 630 | inhibition, % at 25 µM | actives 0.29% (n = 88,000);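 active = compounds that reduce the energy-transfer binding signal between the protein and its labelled peptide by more than half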
Target sequence (P84022 whole entry, looked up): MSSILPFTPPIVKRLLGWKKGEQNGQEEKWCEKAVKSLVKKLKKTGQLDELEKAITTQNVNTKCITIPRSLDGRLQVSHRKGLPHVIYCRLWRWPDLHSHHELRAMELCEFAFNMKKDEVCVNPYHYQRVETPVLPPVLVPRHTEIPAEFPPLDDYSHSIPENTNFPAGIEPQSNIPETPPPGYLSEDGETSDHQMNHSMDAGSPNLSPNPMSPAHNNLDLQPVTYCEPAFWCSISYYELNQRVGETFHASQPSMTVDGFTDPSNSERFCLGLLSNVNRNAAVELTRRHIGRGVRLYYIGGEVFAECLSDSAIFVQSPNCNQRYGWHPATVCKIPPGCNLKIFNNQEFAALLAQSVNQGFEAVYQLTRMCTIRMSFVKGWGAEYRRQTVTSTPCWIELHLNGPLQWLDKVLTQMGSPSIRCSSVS
CD11b adhes inh: inhibitors of human CD11b/CD18 binding to fibrinogen; P05107+P11215; K562 CD11b/CD18 adhesion to fibrinogen, ATPlite luminescence; Mn2+ added to activate the integrin; inhibition, % at 10 µM; actives 0.54% (n = 93,000);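 active = primary inhibition of 50% or more at 10 µM, then 40% or more on retest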
A number is an active result; . = inactive; / = no result shown; [ ] = another dose, or the depositor's remark. Only some compounds are listed: those with a hit (about 1.3% of all), similar ones and a draw of the others.

SMILES | CD11b adhes enh | Phagocyt inh | HIV Rev-RRE inh | EphB4 antag | Smad3 FoxH1 inh | CD11b adhes inh
Cn1nc(SCC(=O)O)sc1=S | . | . | 140[fluorescence artefact?] | . | . | .
CN(C)CCCNC(CC(=O)Nc1ccc(Cl)cc1)C(=O)O (centres undefined) | / | / | / | / | . | /
c1ccc2sc(SCN(C3CCCCC3)C3CCCCC3)nc2c1 | / | / | / | / | 62 | /
CCOC(=O)c1sc2nc(C)c3c(c2c1N)CC(C)(C)OC3 | . | . | . | 15 | . | .
CN(C)c1ccc(/C=N/n2ncc3ccccc32)cc1 | . | . | / | / | . | .
COc1ccc(-c2ccc(C3C(C#N)=C(N)Oc4n[nH]c(C)c43)o2)cc1 (centres undefined) | / | / | 52 | . | . | /
COc1ccc2nc(NC(=O)C(NS(=O)(=O)c3cccc4nsnc34)C(C)C)sc2c1 (centres undefined) | . | . | . | . | / | .
CCCNC(=O)C(=O)Nc1ccc(N(C)C)cc1 | / | / | . | . | 91[fluorescence artefact?] | /
O=c1oc2c(O)c(O)cc3c(=O)oc4c(O)c(O)cc1c4c23 | / | / | / | / | 98 | /
CCOC(=O)N1CCN(c2ccc(O)cc2)CC1 | . | . | . | . | / | 54
Cc1nc2ccccc2c(=O)n1NC(=O)Cc1ccccc1 | / | / | . | . | . | /
COc1cc2c(=O)n(CC3CCCO3)c(=O)n(CC(=O)Nc3ccc(F)cc3F)c2cc1OC (centres undefined) | . | . | / | / | . | .
Cc1[nH]n(-c2ccccc2)c(=O)c1N=Nc1nccs1 | . | . | . | . | / | 56
CC1CCc2cccc3c2N1c1cc(C#N)c(C#N)cc1O3 (centres undefined) | / | / | 40 | . | . | /
CCN1CCc2c(sc(NC(=O)Nc3ccc(Cl)c(Cl)c3)c2C(N)=O)C1 | / | . | / | / | / | /
Cn1nc(-c2ccc(Cl)cc2)nc2c(=O)n(C)c(=O)nc1-2 | / | / | . | . | 80 | /
CCCOc1cccc(C2C(C(=O)c3ccc(C)o3)=C(O)C(=O)N2CCCN(C)C)c1 (centres undefined) | / | / | / | / | . | /
N#CC1=C(N)Oc2c(O)cc3ccccc3c2C1c1ccsc1 (centres undefined) | . | . | / | / | / | 70
NCC[C@H](N)C(=O)O | / | / | / | / | . | /
Cc1ccc(-c2cc(C(F)F)n3ncc(C(=O)Nc4c(C)nn(Cc5c(Cl)cccc5Cl)c4C)c3n2)cc1 | 116 | . | . | . | / | .
C/C(=N\NC(=O)c1ccncc1)c1ccccc1Cl | / | / | / | / | . | /
O=C(CC(O)(c1ccccc1)C(F)(F)F)c1cccs1 (centres undefined) | . | . | . | 31[fluorescence artefact?] | . | .
COc1ccc(S(=O)(=O)C(C#N)c2nc3ccccc3nc2N2CCCCC2)cc1 (centres undefined) | . | . | . | . | . | .
CN1C=CC2=C(C#N)C(N)C(C#N)(C#N)C(c3ccccc3)C2C1 (centres undefined) | / | . | 64 | . | . | /
COc1ccc2[nH]c(=O)c(CN(Cc3ccccc3)Cc3nnnn3CC3CCCO3)cc2c1 (centres undefined) | . | . | . | 16 | . | .
SMILES | CD11b adhes enh | Phagocyt inh | HIV Rev-RRE inh | EphB4 antag | Smad3 FoxH1 inh | CD11b adhes inh
Cc1cc(C)cc(NC(=O)NC2CCN(CC(=O)Nc3c(C)cc(C)cc3C)CC2)c1 | / | / | . | . | . | /
Cc1ccc(N2C(=O)[C@@H]3[C@H](C2=O)C2CCCN2[C@@H]3C(=O)c2ccccc2)cc1 (some centres undefined) | . | . | / | / | . | .
Cc1noc(C)c1C(=O)NCCc1ccc(Cl)cc1 | . | . | 95[fluorescence artefact?] | . | . | .
CN(/N=C/c1ccccc1O)c1ccc2ccccc2n1 | / | / | / | / | . | /
COc1ccc(-c2cn(-c3ccc(OC)cc3)c3[n+]2-c2ccccc2CC3)cc1 | . | . | / | / | / | 84
COc1ccc(-c2cc(=O)oc3c(C)c(O)c(CN(C)C)cc23)cc1 | . | . | 39 | . | . | .
OCc1ccncc1.OCc1ccncc1.[Cl][Pt]([Cl])([Cl])[Cl] | / | / | / | / | . | /
CCc1cc(-c2[nH]ncc2-c2ccc3c(c2)OCO3)c(O)cc1O | . | . | / | / | . | 70
CC1(C)CCCN(C(=O)c2coc(=O)c(Br)c2)C1 | / | / | . | . | 61 | /
CCCC1=NN2C(=N)/C(=C\c3ccc(SCc4ccco4)o3)C(=O)N=C2S1 | . | / | 36 | . | . | 64
O=c1oc2ccccc2cc1-c1nnc(NCc2ccco2)s1 | . | . | 44 | . | . | .
Nc1ncnc2nc[nH]c12.Nc1ncnc2nc[nH]c12.[Cl][Pt]([Cl])([Cl])[Cl] | / | / | / | / | 71 | /
Nc1nc(Cl)cc(NCCO)n1 | / | / | / | / | . | /
CN1C2C=C3C(C#N)=C(N)C(C#N)(C#N)[C@@H](c4cccs4)C3C1CC2 (some centres undefined) | . | . | . | . | . | .
Cc1ccccc1-c1cc(C(=O)Nc2sc(C)c(C)c2C(N)=O)c2ccccc2n1 | . | . | . | . | / | .
N#C[C@H](C(=O)O)C(c1c(Cl)cccc1Cl)[C@H](C#N)C(=O)O | / | / | / | / | . | /
CCOC(=O)c1oc2ccccc2c1NC(=O)CN1CCN(C)CC1 | . | . | . | . | . | .
C/C(=N\NS(=O)(=O)c1ccc(Cl)c([N+](=O)[O-])c1)c1cc2ccccc2o1 | . | . | . | . | / | 97
CCCCn1c(=NC(=O)c2cccnc2)c(C#N)cc2c(=O)n3cccc(C)c3nc21 | . | . | 49 | . | . | .
C/C(=N\NS(=O)(=O)c1ccc(C)c([N+](=O)[O-])c1)c1cc2ccccc2o1 | . | . | . | . | / | .
COCc1[nH]nc2c1C(c1ccc(OC)cc1)C(C#N)=C(N)O2 (centres undefined) | . | . | . | . | . | .
Cc1cc(-c2cc(C)c(O)c(C(C)(C)C)c2)cc(C(C)(C)C)c1O | / | / | / | / | 63 | /
Cc1ccc(-c2cc(C(F)F)n3ncc(C(=O)Nc4c(C)nn(Cc5ccccc5Cl)c4C)c3n2)cc1 | / | / | . | . | / | /
O=C(O)CSc1ccc([N+](=O)[O-])cc1[N+](=O)[O-] | / | / | / | / | . | /
O=C(/C=C/c1cccc([N+](=O)[O-])c1)NCCN1CCOCC1 | / | / | . | 17 | / | /
CN(C)/C=C1\C(=O)c2ccc(N(C)C)nc2CC1c1ccccc1 (centres undefined) | / | / | / | / | . | /
O=C1c2ccccc2C(=O)N1CC1c2ccccc2CCN1C(=O)C1CCCCC1 (centres undefined) | . | . | . | . | . | .
N#Cc1c(C(F)(F)F)cc(-c2cccc(Cl)c2)[nH]c1=O | . | . | . | . | / | 106
